The source of these data is ChEMBL document CHEMBL1129465, “Polyamine analogue regulation of NMDA MK-801 binding: a structure-activity study” (J Med Chem, 1996).

Where only a bound is given, the exact number is not on record here.

Common to all, as to type: ADME
A short description of series [1]: Acid base constant value for N1 atom. The following applies: read-out: pKa1. The gist of the method:
(§1)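 Potentiometric titration: the polyamine hydrochloride salt was first converted to the free amine by adding base, then titrated in 0.1 N KCl. Each nitrogen's pKa was estimated by a nonlinear least-squares computer fit of the titration curve. Fractions of the protonated species were then simulated from the measured pKa values.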

A short description of series [2]: Acid base constant value for N2 atom. The conditions noted are these: read-out: pKa2. An outline of the steps:
as §1

A short description of series [3]: Acid base constant value for N4 atom. The conditions noted are these: read-out: pKa4. An outline of the steps:
as §1

A short description of series [4]: Acid base constant value for N3 atom. The conditions noted are these: read-out: pKa3. An outline of the steps:
as §1

Take `C(CCNC1CCNCC1)CNC1CCNCC1`: the pKa turned out to be 11.4 in series [1], 10.7 in series [2], 7.6 in series [3] and 9.02 in series [4].

For `C(CNC1CCNCC1)CNC1CCNCC1`, the pKa in series [1] stood at 11.2; in series [2] it was 10.7; in series [3], 7.14; in series [4], 8.88.

For the molecule `C(CCNCCC1CCNCC1)CNCCC1CCNCC1`, the pKa amounted to 10.9 in series [1], 10.8 in series [2], 9.1 in series [3] and 10 in series [4].

For the molecule `c1cc(NCCCNc2ccncc2)ccn1`, the pKa in series [1] is 9.55; in series [2] it was 9.14; in series [3], less than 2; in series [4], less than 2.

Regarding `NCCCCNCCCCNCCCCN`, the pKa in series [1] turned out to be 11.2; in series [2], 10.4; in series [3], 8.72; in series [4] it was 9.57.

Consider `CCNCCCNCCCNCCCNCC` [BIS(ETHYL)NORSPERMINE], for which the pKa was determined as 10.8 in series [1], 9.91 in series [2], 7.68 in series [3] and 8.51 in series [4].

In the case of `CCNCCCNCCCCNCCCNCC` [BIS(ETHYL)SPERMINE], the pKa in series [1] was 11.2; in series [2], 10.8; in series [3], 8.25; in series [4] it was 9.42.

With `CCNCCCCNCCCCNCCCCNCC` [DIETHYLHOMOSPERMINE], the pKa came to 11.1 in series [1], 10.8 in series [2], 8.91 in series [3] and 9.73 in series [4].

Regarding `NCCCNCCCNCCCN` [THERMINE], the pKa came out at 10.6 in series [1], 9.8 in series [2], 7.51 in series [3] and 8.35 in series [4].
